Here are results for 1 compound from ChEMBL document CHEMBL3580565, “Synthesis and Biological Evaluation of Cyclopentaquinoline Derivatives as Nonsteroidal Glucocorticoid Receptor Antagonists” (J Med Chem, 2015).

Each structure is given as a SMILES string.

One data set has as its target Estrogen receptor (Homo sapiens, UniProt P03372). Briefly: Displacement of fluormone ES2 from human recombinant estrogen receptor-alpha expressed in insect Sf9 cells after 120 mins by fluorescence polarization assay. A digest of the protocol:
(§1)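 Assay run at Cerep. Fluorescence polarization with Fluormone ES2 tracer, using recombinant human ERα expressed in Sf9 cells and ERβ expressed in Hi5 cells.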
(In general: Fluorescence polarisation rises when a labelled molecule tumbles more slowly, as on binding a larger partner.)

A further data set deals with Estrogen receptor beta (Homo sapiens, UniProt Q92731). The data set is described as follows: Displacement of fluormone ES2 from human recombinant estrogen receptor-beta expressed in insect Hi5 cells after 120 mins by fluorescence polarization assay. The arrangement: species or system BTI-TN-5B1-4. The gist of the method: as §1
Chain of Estrogen receptor beta (Q92731 whole entry): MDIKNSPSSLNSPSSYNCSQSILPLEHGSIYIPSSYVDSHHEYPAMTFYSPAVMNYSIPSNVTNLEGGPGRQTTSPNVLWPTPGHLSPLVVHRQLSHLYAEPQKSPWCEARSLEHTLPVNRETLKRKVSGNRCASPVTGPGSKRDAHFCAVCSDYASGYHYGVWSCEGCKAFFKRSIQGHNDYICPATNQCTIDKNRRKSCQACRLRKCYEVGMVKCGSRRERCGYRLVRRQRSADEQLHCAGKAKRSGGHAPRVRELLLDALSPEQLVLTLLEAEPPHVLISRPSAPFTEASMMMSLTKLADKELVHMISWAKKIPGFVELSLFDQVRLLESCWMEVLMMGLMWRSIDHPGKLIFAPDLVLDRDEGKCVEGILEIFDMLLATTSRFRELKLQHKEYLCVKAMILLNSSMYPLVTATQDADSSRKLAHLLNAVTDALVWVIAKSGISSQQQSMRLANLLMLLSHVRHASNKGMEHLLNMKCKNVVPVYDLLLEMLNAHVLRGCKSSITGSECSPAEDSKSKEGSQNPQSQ
Another data set has as its target T1, Androgen receptor (Homo sapiens, UniProt P10275).
T1 sequence (P10275 whole entry): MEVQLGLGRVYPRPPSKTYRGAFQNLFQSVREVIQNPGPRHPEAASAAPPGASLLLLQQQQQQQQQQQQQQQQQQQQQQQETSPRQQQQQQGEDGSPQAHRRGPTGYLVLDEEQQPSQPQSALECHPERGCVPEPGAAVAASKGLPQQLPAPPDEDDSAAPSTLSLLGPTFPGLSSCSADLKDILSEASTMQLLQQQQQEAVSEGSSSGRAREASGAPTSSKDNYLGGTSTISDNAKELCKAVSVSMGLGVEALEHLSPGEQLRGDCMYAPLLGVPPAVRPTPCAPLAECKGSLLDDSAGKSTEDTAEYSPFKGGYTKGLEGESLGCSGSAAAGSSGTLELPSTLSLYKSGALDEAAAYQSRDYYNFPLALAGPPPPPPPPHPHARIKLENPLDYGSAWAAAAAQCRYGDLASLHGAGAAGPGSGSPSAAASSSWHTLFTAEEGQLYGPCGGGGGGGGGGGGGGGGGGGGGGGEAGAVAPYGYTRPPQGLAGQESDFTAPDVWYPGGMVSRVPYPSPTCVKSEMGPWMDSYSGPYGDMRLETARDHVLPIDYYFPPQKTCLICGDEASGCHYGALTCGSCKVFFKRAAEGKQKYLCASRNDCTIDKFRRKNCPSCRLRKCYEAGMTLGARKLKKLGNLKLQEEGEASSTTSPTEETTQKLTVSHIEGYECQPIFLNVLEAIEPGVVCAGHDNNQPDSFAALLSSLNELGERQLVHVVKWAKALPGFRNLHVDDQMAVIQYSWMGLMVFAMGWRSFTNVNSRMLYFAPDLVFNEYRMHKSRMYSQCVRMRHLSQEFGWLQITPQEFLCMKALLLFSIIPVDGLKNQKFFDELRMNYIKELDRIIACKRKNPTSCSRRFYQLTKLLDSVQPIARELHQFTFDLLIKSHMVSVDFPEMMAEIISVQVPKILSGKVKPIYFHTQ
The data set is described as follows: Displacement of [3H]methyltrienolone from cytosolic fraction of androgen receptor in human […] cells after 24 hrs by scintillation counting analysis. It counts as cell-based. A digest of the protocol: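 Assay run at Cerep. Binding of [³H]methyltrienolone to cytosolic androgen receptor from LNCaP cells.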
On the technique in general: In a radioligand displacement assay an active substance lowers the binding of a labelled ligand.

Data set [1] is described as follows: Cmax in Sprague-Dawley rat at 1 mg/kg, iv by LC/MS/MS analysis. It counts as ADME, organism-based. Details: dose 1 mg/kg, route intravenous. The settings on record: in vivo. The gist of the method: (§2)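 Single intravenous dose to male Sprague–Dawley rats (n = 4). Jugular vein blood drawn at 0.05, 0.25, 0.5, 1, 2, 4, 8 and 24 h, heparin anticoagulant, plasma separated by centrifugation. Plasma drug level measured by LC/MS/MS.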

A short description of data set [2]: Cmax in Sprague-Dawley rat at 10 mg/kg, po by LC/MS/MS analysis. It counts as ADME, organism-based. Details: dose 10 mg/kg, route oral. Particulars: in vivo. A digest of the protocol:
(§3)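 Male Sprague–Dawley rats dosed orally (n = 4). Jugular vein blood sampled at 0.25, 0.5, 1, 2, 4, 6 and 24 h into heparin, plasma obtained by centrifugation. Concentrations determined by LC/MS/MS.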

The nature of data set [3]: AUC (0 to t) in Sprague-Dawley rat at 1 mg/kg, iv by LC/MS/MS analysis. Particulars: in vivo. Format: ADME, organism-based. A digest of the protocol:
as §2

Data set [4] in a line: AUC (0 to t) in Sprague-Dawley rat at 10 mg/kg, po by LC/MS/MS analysis. Format: ADME, organism-based. The settings on record: in vivo. A digest of the protocol:
as §3

Data set [5] can be described thus: Half life in Sprague-Dawley rat at 1 mg/kg, iv by LC/MS/MS analysis. The settings on record: in vivo. Format: ADME, organism-based. A digest of the protocol:
as §2

The nature of data set [6]: AUC (0 to infinity) in Sprague-Dawley rat at 1 mg/kg, iv by LC/MS/MS analysis. Particulars: in vivo. The arrangement: dose 1 mg/kg, route intravenous, time infinity. It counts as ADME, organism-based. A digest of the protocol: as §2
Data set [7] is described as follows: Total clearance in Sprague-Dawley rat at 1 mg/kg, iv by LC/MS/MS analysis. Format: ADME, organism-based. The settings on record: in vivo. The gist of the method:
as §2

Data set [8] in a line: Volume of distribution at steady state in Sprague-Dawley rat at 1 mg/kg, iv by LC/MS/MS analysis. Format: ADME, organism-based. Particulars: in vivo, read-out: Vdss. A digest of the protocol:
as §2

A short description of data set [9]: Oral bioavailability (0 to infinity) in Sprague-Dawley rat at 10 mg/kg by LC/MS/MS analysis. It counts as ADME, organism-based. The settings on record: in vivo. The gist of the method:
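Bioavailability from paired studies in male Sprague–Dawley rats: 1 mg/kg i.v. and 10 mg/kg p.o. (n = 4 each). Jugular vein heparinized plasma sampled up to 24 h, quantified by LC/MS/MS.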

The nature of data set [10]: Unbound brain to plasma concentration ratio in Sprague-Dawley rat at 30 mg/kg, po measured at 1 hr by LC/MS/MS analysis. Format: ADME, organism-based. Particulars: brain and plasma, read-out: K(p,uu,brain). The gist of the method:
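Male SD rats given 30 mg/kg orally (n = 3 per time point), killed at 1 and 3 h. Heparinized blood collected for plasma; brain rinsed in saline, weighed, homogenized in five volumes (w/v) saline. Plasma and brain levels by LC/MS/MS. Kp,uu,brain is the ratio of unbound brain to unbound plasma concentration.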

Data set [11] relates to Rattus norvegicus. The data set is described as follows: Antidepressant-like activity in Wistar rat assessed as immobility time at 30 mg/kg, po administered at 1, 5, 23.5 hrs prior to testing measured for 5 mins by forced swimming test (reference value: 211.3 to 232.2 secs). Format: functional.
Data set [12] relates to Rattus norvegicus. The data set is described as follows: Antidepressant-like activity in Wistar rat assessed as immobility time at 100 mg/kg, po administered at 1, 5, 23.5 hrs prior to testing measured for 5 mins by forced swimming test (reference value: 211.3 to 232.2 secs). It counts as functional.
Data set [13] concerns Rattus norvegicus. Briefly: Antidepressant-like activity in Wistar rat assessed as decrease in immobility time at 30 mg/kg, po administered at 1, 5, 23.5 hrs prior to testing measured for 5 mins by forced swimming test relative to vehicle-treated control. Details: scale not given: the % may be the effect or the level left. Format: functional.
The subject of data set [14] is Rattus norvegicus. The data set is described as follows: Antidepressant-like activity in Wistar rat assessed as decrease in immobility time at 100 mg/kg, po administered at 1, 5, 23.5 hrs prior to testing measured for 5 mins by forced swimming test relative to vehicle-treated control. The arrangement: scale not given: the % may be the effect or the level left. Format: functional.

As a reminder, the Ki is a dissociation constant, usually derived from enzyme kinetics or from competition with a known ligand. In general, Cmax refers to the highest concentration seen after dosing. What is called AUC(0-t) is exposure summed from dosing to a finite time, without extrapolation to infinity. The term half-life denotes the time needed for the level to fall by half in the phase considered. One may read the AUC(0-inf) as the area under the concentration-time curve extrapolated to infinity. Usually clearance stands for the rate of elimination divided by the concentration. As a reminder, the bioavailability is the share of a dose that reaches the circulation, judged against a reference dose that is usually intravenous.

Chain of Estrogen receptor (P03372 whole entry, looked up): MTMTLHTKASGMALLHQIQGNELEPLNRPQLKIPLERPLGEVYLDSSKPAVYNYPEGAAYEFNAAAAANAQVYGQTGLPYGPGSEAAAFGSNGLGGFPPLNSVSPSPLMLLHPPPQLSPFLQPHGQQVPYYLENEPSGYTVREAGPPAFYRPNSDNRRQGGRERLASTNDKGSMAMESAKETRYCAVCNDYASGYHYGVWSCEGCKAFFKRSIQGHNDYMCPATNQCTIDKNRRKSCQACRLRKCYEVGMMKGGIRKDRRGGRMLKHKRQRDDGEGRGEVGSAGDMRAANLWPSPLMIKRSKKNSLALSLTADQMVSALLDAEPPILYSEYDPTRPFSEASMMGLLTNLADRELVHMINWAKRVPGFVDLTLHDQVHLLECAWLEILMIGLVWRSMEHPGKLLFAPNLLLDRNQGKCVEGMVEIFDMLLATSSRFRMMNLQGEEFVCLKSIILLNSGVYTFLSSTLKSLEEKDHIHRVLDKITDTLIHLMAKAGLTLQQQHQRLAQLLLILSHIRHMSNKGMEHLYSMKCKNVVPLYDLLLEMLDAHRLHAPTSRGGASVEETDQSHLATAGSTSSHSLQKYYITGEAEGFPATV

With `Cc1noc(C)c1-c1cc2c(c3c1CCC3)NC(C)(C)C(=O)C2(C)C`, the Ki on Estrogen receptor, on Estrogen receptor beta and at Androgen receptor was greater than 2.3 µM throughout. Moreover, the Cmax amounted to 633 ng/mL in data set [1] and 273 ng/mL in data set [2]. For the same compound, the AUC(0-t) in data set [3] is 410 ng·h/mL; in data set [4], 2420 ng·h/mL. The compound also showed a half-life in data set [5] of 3.2 h. Further, the AUC(0-inf) in data set [6] is 460 ng·h/mL. Also, the clearance in data set [7] was 37.1 mL/min/kg. In [8], the Vd is 6.13 L/kg. Further, the bioavailability in data set [9] stood at 59%. In [10], the Kp uu at 1 h turned out to be 1.8. The Time in the data set with Rattus norvegicus [11] turned out to be 170.7 s; with Rattus norvegicus [12], 187.3 s. Also, the Activity in the data set on Rattus norvegicus [13] was determined as 75.9%; with Rattus norvegicus [14], 80.7%.
